This test deals with Mycobacterium tuberculosis. As to the kind of experiment: Induction of membrane disruption in Mycobacterium bovis BCG ATCC 35734 harboring piniBAC-RFP assessed as increase in iniBAC cluster transactivation up to 100 uM after 24 hrs by RFP-based fluorescence assay. The note with it: BCG str. ATCC 35743. Type of test: functional, organism-based. The method in brief: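 Recombinant M. bovis carrying iniBAC promoter-driven RFP treated 24 h with 0.4–100 μM; promoter induction read as RFP fluorescence; isoniazid as positive control.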

Molecules are shown by their SMILES. Activity calls are given as the source filed them. The calls are words filed in the database; no cut-off is given here.

`NNC(=O)c1ccncc1`: the result was Active.

Consider `COc1cccc2ccn(CCCCC[P+](c3ccccc3)(c3ccccc3)c3ccccc3)c12.[I-]`, for which the outcome was inactive.

The values are drawn from ChEMBL document CHEMBL4130564, “Indolylalkyltriphenylphosphonium Analogues Are Membrane-Depolarizing Mycobactericidal Agents” (ACS Med Chem Lett, 2017).
